Screening data from PubChem.
Compounds with a hit are over-represented: about 9.6% of the library has one in this group of screens.
MT stabilizer: microtubule stabilizers in HeLa cells, primary screen, imaging, high-content imaging. HeLa tubulin immunostaining HCS, 24 h; share of cells brighter than vehicle mean+2SD. % tubulin-high responders, % at 10 µM. 0.83% of 200,000 active;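 active = plate Z-score above 3 for both tubulin-high and condensed-nucleus cell shares, with cell loss under 80%, at 10 µM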;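 also: anti alpha tubulin signal scored within the nucleus-defined area of each cell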
BaF3 parental: parental Ba/F3 cell viability inhibition, counter-screen for JAK2V617F inhibitor project, murine pro-B, CellTiter-Glo luminescence; CellTiter-Glo ATP luminescence; inhibition, % at 5.6 µM; 1.1% of 220,000 active;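 active = inhibition above a per-campaign cutoff, the mean inhibition of all tested compounds plus 3 SD, cut at about 27% in these data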;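 also: 0% = DMSO wells and 100% = JAK Inhibitor I control wells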
APP transl inh: inhibitors of APP translation via 5'UTR reporter, primary screen, APP 5'UTR luciferase, SH-SY5Y cells; SH-SY5Y APP 5'UTR-luciferase reporter, luminescence; inhibition, % at 2 µM; 0.82% of 190,000 active;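 active = inhibition above a set limit, derived from the sample mean plus 3 SD, cut at about 45% in these data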
Ba/F3 V617F tox: reduced viability of JAK2V617F-dependent Ba/F3 cells, primary screen, JAK2V617F inhibitor project, cell-based, Ba/F3 EpoR-JAK2V617F, luminescence; ATP luminescence; 1.1% of 220,000 active; inhibition, % at 5.6 µM; AID 1446, 2008;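 active = inhibition above the campaign mean plus 3 SD over all tested compounds, cut at about 24% in these data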;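 also: cytokine-independent growth of Ba/F3 cells driven by EpoR plus mutant JAK2; 0% = DMSO-treated cells and 100% = JAK inhibitor I control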
bCat nuc transl: modulators of beta-catenin nuclear translocation, primary screen, imaging, HeLa cells, immunofluorescence, high-content. nuclear translocation activity, % at 5 µM. 0.3% of 190,000 active. AID 1665, 2009;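 active = nuclear translocation activity above 50% at 5 µM, with a well cell count of 50 or more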;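 also: per-cell ratio of nuclear to cytoplasmic median beta-catenin stain intensity; plate controls were DMSO negative control for no effect and GSK-3 inhibitor IX positive control for full effect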
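test system = HeLa cells, endogenous beta-catenin | dosing = single 5 µM dose plus 0.02–20 µM confirmation series | times = compound treatment 24 h, 37°C, 5% CO2 | technique = beta-catenin immunofluorescence imaging with DAPI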
Lmaj promast: Leishmania major promastigote growth inhibition, primary screen | inhibition, % at 10 µM | 9% of 200,000 active | Leishmania major promastigotes, resazurin fluorescence viability; in the data active = inhibition above about 50%;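 also: promastigotes grown with compound for 44 hours at 28 °C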
The depositor's hits bear a star; . = no result given.

SMILES	MT stabilizer	BaF3 parental	APP transl inh	Ba/F3 V617F tox	bCat nuc transl	Lmaj promast
CCOc1ccc(-c2c[n+]3c(n2-c2ccccc2)CCCCC3)cc1	2.8	70.3*	-22.0	89.0*	-2.0	100.3*
COCCCNC(=O)Cn1c(=O)n(CCCCCC(=O)Nc2ccccc2)c(=O)c2sccc21	1.8	9.2	2.1	1.4	-1.6	50.2*
CCc1ccc(CNCc2cccnc2)cc1	1.5	4.7	34.9	-4.2	1.3	90.1*
COc1ccccc1/C=C/C=N\N1CCN(Cc2ccccc2Cl)CC1	5.6	1.4	4.3	-2.8	2.6	64.5*
Cc1c(Br)c([N+](=O)[O-])nn1CC(=O)NCc1ccccc1	2.9	2.4	-23.3	0.8	0.3	2.8
Cc1ccc(N/N=C(\Cc2nc3ccccc3[nH]2)c2ccccc2)cc1	5.2	19.2	92.4*	14.0	106.7*	88.0*
Cc1cc(-c2nn(-c3ccccc3F)cc2CN2CCC(C(N)=O)CC2)c(C)s1	3.1	6.6	-21.9	-1.4	-0.2	0.9
COc1cc(/C=C/C(=O)OCC(=O)N2CCc3ccccc3C2)ccc1O	3.1	8.7	-1.1	-0.8	.	75.9*
CCOP(=O)(c1ccccc1)C1(C#N)CCCC1 (stereo not drawn)	3.6	4.3	-5.5	-7.1	-8.0	1.0
CC(C)COc1ccc(C(=O)CCN2CCCCC2)cc1	2.8	3.8	7.2	-1.2	4.3	96.4*
O=C(/C=C/c1cn(CC(O)CN2CCCCC2)c2ccccc12)c1ccccc1 (stereo not drawn)	.	0.1	.	0.8	0.4	.
C/C(=N/NC(=O)c1ccc(Cl)s1)c1ccc(NC(=O)COc2ccc(Cl)cc2)cc1	2.5	3.7	-0.9	-3.5	2.5	-3.0
C=CCn1c(SCC(=O)N2CCc3ccccc3C2)nc2ccccc2c1=O	2.7	6.1	-1.9	2.4	.	7.2
O=[N+]([O-])c1ccc(/C=N/NC(=S)Nc2ccc(Cl)cc2Cl)s1	.	-9.6	.	0.8	0.0	.
CCOC(=O)c1c(C)[nH]c(C(=O)N/N=C\c2ccccc2O)c1C	10.1	0.9	66.9*	0.2	18.6	99.9*
CCc1ccc(CCC(=O)Nc2sc3c(c2C#N)CCCC3)o1	16.7*	3.2	-4.7	1.1	63.7*	-4.4
COCc1cc(=O)n2[nH]c(-c3cccc(Br)c3)cc2n1	2.1	7.8	2.7	4.5	-8.0	100.3*
O=C(C1Cc2ccccc2CN1C(=O)c1ccccc1)N1CCN(c2ccccc2)CC1 (stereo not drawn)	.	47.0*	.	58.1*	1.2	.
CCN1CCN(CC(=O)n2c3c(c4ccccc42)CC(C)CC3)CC1 (stereo not drawn)	3.0	5.5	6.2	2.8	-1.4	100.4*
CC(C)(C)c1cc(-c2n[nH]c(=S)n2-c2ccccc2F)n[nH]1	.	-1.4	.	3.6	-0.2	.
COc1cc(C2Nc3cccc4cccc(c34)N2)cc(OC)c1OC(C)=O	16.1*	39.9*	8.9	-0.2	-1.1	-0.5
CCOC(CC(=O)NNC(=O)c1c(-c2ccccc2Cl)noc1C)OCC	.	-3.1	.	-5.0	0.2	.
O=C(CC(C(=O)N1CCc2ccccc21)n1ccnc1)NCc1ccccc1 (stereo not drawn)	2.1	1.8	-0.2	-4.4	-5.4	100.1*
CCN1C=C(C(=O)OC)C(c2cccc(C)c2)C(C(=O)OC)=C1	3.5	-0.5	21.4	-2.5	-1.2	-3.3
O=C(COC(=O)c1ccc2c(c1)C(=O)N(c1cccc3ncccc13)C2=O)c1ccc(Cl)cc1	4.6	6.4	-5.1	-2.8	-0.2	-9.3
SMILES	MT stabilizer	BaF3 parental	APP transl inh	Ba/F3 V617F tox	bCat nuc transl	Lmaj promast
Cc1ccc(/C=N/N2CCN(Cc3ccc(Cl)cc3)CC2)o1	1.6	3.1	-10.7	1.1	.	51.6*
Cn1nc(C(F)(F)F)c(CO)c1Sc1ccc(F)cc1	4.6	9.9	3.3	7.2	-2.7	-7.9
O=C(Nc1cc(C(F)(F)F)ccc1Cl)C(NCc1ccccc1)c1ccccc1 (stereo not drawn)	2.4	4.9	-9.3	2.5	.	92.4*
Cn1cc(CN2CCCC(C(=O)c3cccs3)C2)c(-c2cccc(Cl)c2)n1 (stereo not drawn)	2.6	9.7	-16.1	1.6	-2.5	62.5*
OC(COc1ccc2cc(Br)ccc2c1)CN1CCOCC1 (stereo not drawn)	3.0	5.5	-6.6	-0.2	1.3	59.8*
O=C(COC(=O)Cc1ccc(Cl)cc1Cl)NCCC1=CCCCC1	1.7	-0.6	-5.5	-1.8	-4.9	53.6*
COc1cc(CN2CCC(C(=O)N3CCN(c4ccccc4F)CC3)CC2)cc(OC)c1OC	1.0	4.9	-6.0	0.9	.	83.1*
Nc1nc(Cl)nc2c1ncn2[C@H]1C[C@H](O)[C@@H](CO)O1	11.6	95.0*	75.7*	101.4*	-3.3	-4.9
CCn1nc(C)c(CN2CCN(Cc3ccsc3)C(CCO)C2)c1C (stereo not drawn)	2.5	6.0	-21.1	1.1	0.3	-7.2
COc1cc(Cl)c(C)cc1NC(=O)CN(C)Cc1cccc(OC)c1OC	5.8	3.7	1.1	3.3	-6.1	17.9
O=C(COC(=O)CNS(=O)(=O)c1ccc(F)c(F)c1F)Nc1ccc(OC(F)F)cc1	2.3	2.4	7.9	-3.1	-0.1	81.7*
Cc1cccc(Nc2cc(C)c3c(O)cccc3n2)c1C	3.2	0.7	-11.6	-4.0	-1.5	99.2*
Cc1ccc(C(C)C)c(OCc2ccc(C(=O)N/N=C/c3ccc(O)c(O)c3)cc2)c1	3.6	78.3*	49.9*	38.7*	.	100.4*
O=S1(=O)N=C(N2CCN(Cc3ccccc3)CC2)c2ccccc21	4.8	60.4*	1.7	-3.9	-1.4	6.3
O=C(Nc1ccc(N2CCCC2)cc1)C(Cl)c1ccccc1 (stereo not drawn)	27.7	4.8	-19.6	-0.4	0.4	98.9*
O=S(=O)(c1cccc2cccnc12)N1CCN(c2ccccc2)CC1	1.2	7.5	9.4	9.0	10.9	7.5
COc1ccc(C(=O)Nc2ccc(NC(=O)c3cccs3)cc2)cc1Cl	4.6	6.8	-0.3	-0.1	1.2	-5.6
CCCC(=O)Nc1nc(C)c(-c2csc(Nc3cc(OC)ccc3OC)n2)s1	12.1	6.1	-2.2	3.9	33.0	47.4
O=C(CN1CCN(c2ccccc2O)CC1)Nc1ccc2c(c1)CCC2	5.6	1.7	0.1	-5.1	-0.7	-4.7
Cc1ccc(C(=O)Nc2ncc(Cc3ccc(F)cc3)s2)o1	2.0	71.3*	-133.7	79.7*	0.5	-9.1
COc1ccc(OCCNS(=O)(=O)c2ccc3oc4ccccc4c3c2)cc1	2.2	4.8	-4.8	2.5	1.6	-3.5
